Assay results: the RNAGym collection of RNA variant scans (doi:10.1126/science.aae0568)
Variants at the floor of the assay were thinned out.

B1: tRNA (parent)
chain: GUUCCGUUGGCGUAAUGGUAACGCGUCUCCCUCCUAAGGAGAAGACUGCGGGUUCGAGUCCCGUACGGAACG

Variants of: B1
Assay: yeast fitness relative to wild type (ratio to wild type); higher = fitter; tRNA-Arg(CCU), competitive growth, 37 C, YPD
In short: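 Changes in genotype frequencies gave Darwinian fitness relative to wild type. Frequencies were read by 100-nucleotide paired-end sequencing of gene amplicons before and after pooled Saccharomyces cerevisiae strains, carrying tRNA-Arg(CCU) gene variants at the native locus, were competed in YPD at 37°C for 24 hours in six replicates. A genotype was kept only with ≥ 100 starting reads, and estimates < 0.5 were set to 0.5.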

Variant | yeast fitness
GUUACGUUGGCGUAAUGGUAAGGCGUCUCCCUCCUAAGGAGAAGACUGAGGGUUUGAGUCCCGUAAGGCACG [C4A C22G C49A C55U C66A A69C] | ≤ 0.5
GUUCCGUUGGCGUCAUGGUAACGUGUCUCCCUCCUAAGGAGAAGUCUGCGCGUUCGAGUCCCGUACGGAACG [A14C C24U A45U G51C] | ≤ 0.5
GUUCCGUUGGGGUAAUGGUAACGUGUCCCCCUCCUAAGGAGAAGACUGCGGGUUCGAGUCCAGUACGGAACG [C11G C24U U28C C62A] | ≤ 0.5
GUUCCGUUGGCGUAAUGGUAACGCGUCGCGCUCCUAAGGCGUAGACUGCGGGUUCGAGUCCCGUACGGAACG [U28G C30G A40C A42U] | ≤ 0.5
GUUCUGUUGGUGUAAUGGUAACGCGUCUCCCUCCUAAGGAGAAGACUGCGGGUUCGAGUCGCCUACGGAACG [C5U C11U C61G G63C] | 0.546
GUUCCGUUGGCGUAAUGGUAACGUGUCUCCCUCCUAGGAAGAAGACUCCGGGUUCGAGUCCCGUACGGCACG [C24U A37G G39A G48C A69C] | ≤ 0.5
GUUCCGUUGGCGUAAUGGCAACGCGUCUCCCUCCUAAGGAGAAGACUGCGGGUUCGUGUCCCGUACGGAACG [U19C A57U] | 0.658
GUUCCGUUGGCGUAAUGGUAACGCGUCUCCCUCCUAAGGAGAAGACUGCGGGUUCGAGUCACGAACGGUACG [C61A U64A A69U] | 0.558
GUUCCGUUGGCGUAAUGGUAACGCGUCUCCUUCCUAAGGAGAAGACUGCGGGUUCGAGUCCCGUACUGAACG [C31U G67U] | 0.952
GUUCCGAUGACGUAAUGGUAACGCGUCUCACUCCUAAGGAGACGACUGCGGGUUCGAGUCCCGUACGGAACG [U7A G10A C30A A43C] | ≤ 0.5
GUUCCAUUGGUGCAAUGGUAACGCGUGUCCCUCCUAAGGAGAAGACUGCGGGUUCGAGUCCCGUACGGCACG [G6A C11U U13C C27G A69C] | 0.541
GUUCCGUUGGCGUAUUGGUAACGGGUCUCCCUCCUAAGGAGAACACUGCGGGUUCGACUCCCGUACGUAACG [A15U C24G G44C G58C G68U] | ≤ 0.5
GUUCCGUUGCCGUAAUGGUAACGCGUCUCCCUCCUUAGGAGAAGACUGCGGGUUCGAGUCCCGUAUGGACCG [G10C A36U C66U A70C] | ≤ 0.5
GUUCCGUUGGCGUAAUGGUAACGAGUCUCCCUCCUAAGGAGAAGACUGCGAGUUCGAGUCCCGUAUGGAACG [C24A G51A C66U] | ≤ 0.5
GUUCCGAUGGCGUAAUGGUACCGCGUCUCCCCCCUAAGGAGAAGACUGCGGGUUCGAGUCCCGUACGGAACG [U7A A21C U32C] | ≤ 0.5
GUUCCGCUGGCGUAAUGGUAGCGCGUCUACCUCCUAAGGAGAAGACUCCGGGUUCGAGUCCCGUACGGAACG [U7C A21G C29A G48C] | 0.555
GUUCCGUUGGCGUAAUGGUAACGCGUCUCGCUCCUAAGGAAAAGCCUGCGGGUUCGAGUCCCGUACGGAACG [C30G G41A A45C] | ≤ 0.5
GUUCCGUUGGCGUAAAGGUAACGCGUCUCCCUCCUAAGGAGAAGUCUGCGGGUUCGAGUCCCGUACGGAACG [U16A A45U] | 1
GUUCUGUUGGCGUAAUGGUGGCGCGUCUCCUUCCUAAGGAGAAGACUGCGGGUUCGAGUCCCGUACGGAACG [C5U A20G A21G C31U] | ≤ 0.5

Variant | yeast fitness
GUUCCGUUGGCGUAAUGGUAACGCGUCUGCCUCCUAGGGAGAAGACUGCGGGUUCGAGUCCCGUACCGAACG [C29G A37G G67C] | 0.672
GUUCCGUUGGCGUAAUGGUAACGCGUCUCCCUCCUCAGGAGAAGACUGCGGGUUAGAGUCCCGUACGGAACG [A36C C55A] | ≤ 0.5
GUUCCAUCGGCGUAAUGGUAACGCGUCUCCCUCCUAAGGAGAAGACUGCGGGUUCGAGUCCCGUACGGAUCG [G6A U8C A70U] | 0.57
GUUCCGUUGGCGUAAUGGUAAGGCGUCUCCCUCAUAAGGAGAAGACUGCGGGUUCGAGUCCCGUACGGAACG [C22G C34A] | 0.757
GUUUCGUUGGCCUAAUGGUAACGCGUCUCCCUCCUAAGGAGAAGACUGCGGGUUCGAGUCCCGUACGGAACG [C4U G12C] | 0.884
GUUCCGUUGGCGUAAUGGUAACGCGUCUCCCUCCUCAGGAGAAGACUGAGGGUUCGAGUCCCGUACGGAACG [A36C C49A] | 0.563
GUUCAGUUGGGGUAAUGGUAACGCGUCUCCCUCCUAACGAGAAGACUGCGGGUUCGACUCCCGUACGGAACG [C5A C11G G38C G58C] | ≤ 0.5
GUUCCGUUCGCGUAAUGGUAACGCGUCGCCCUCCUAAGGAGAAGACUGCGGGUUGGAGUCCCGUACGGUACG [G9C U28G C55G A69U] | ≤ 0.5
GUUCCCUUGGGGUAAUGGUAACGCGUCUCCCUCCUAAGGAGAAGACUGCGGGUUCGAGUCUCGUACGGAACG [G6C C11G C61U] | ≤ 0.5
GUUCUGUUGGCGUAAUGGUAACGCGUCUCCCUCCUAAGGAGAAGACUGCGGGUUCGAGUCCCGUUCGCAACG [C5U A65U G68C] | 0.541
GUUCCGUUGGCGUAAUAGUAACGCGUCUCCCUCCUUAGGAGAAGACUGUGGGUUCGAGUCCUGUACGGAACG [G17A A36U C49U C62U] | ≤ 0.5
GUUCCGUUGGCGUAAUGGUCACGCGUCUCCCUCCUAAGGAGAAGACUGCGGGUUCGAGUCCCGUACCGAACG [A20C G67C] | 0.654
GUUCCGUUGGCGUAAUGGUAACGCGACUCCCUCCUAAGGAGAAGACUGCGGGUUCGAGUCCCCUACGGAACG [U26A G63C] | 0.683
GUUCCGAUGGCGUAAUGGUAACGCGUCUCAGUCCUAAGGAGAUGACUGCGGGUGCGAGUCCGGUACGGAACG [U7A C30A C31G A43U U54G C62G] | ≤ 0.5
GUUUCGUUGGCGUAAUGGUAACGCGUCUCCCUCCUAAGGAGCAGACUGCGGGUUCGAGUCCCCUACGGAACG [C4U A42C G63C] | 0.522
GUUCCGUUGGCGUCAUGGUAACGCGUCUCCCUCCUAAGGAGAAGACUGCGGGUUCGAGUCUCGUACGGACCG [A14C C61U A70C] | ≤ 0.5
GUUCCGUUGGCGUAAUGGCAACGCGUUUCCCUCCUAAGGAGAAGACUGCGGGUUCGAGUCCCGUACGGAACG [U19C C27U] | 1.08
GUACCGUUGGCGUAAUGGUAACGCGUCUCCCUCCUAAGGAGAAGACCGCGGGUUCGAGUCCCGUACGGAACG [U3A U47C] | 0.835
